Screening data as filed in PubChem.
XBP1 UPR activ: activators of adaptive arm of unfolded protein response (XBP1). CHO-XBP1 luciferase reporter, IRE1-XBP1 UPR activation, luminescence; percent of tunicamycin response, DMSO as zero. activation, % at 20 µM. 330,000 compounds, 0.33% hits;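 active = versus positive control, 20 µM dose yields 30% or more activation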;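 note: 100% = tunicamycin at 10 µg/mL and 0% = DMSO only wells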
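Assay system: CHO-XBP1 luciferase reporter cells; Schedule: 6 h treatment, 37 °C; Detection: glow luminescence from Steady-Glo reagent; Benchmarks: high control tunicamycin 10 µg/mL final, low control DMSO vehicle only.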
Mdm2 MdmX PPI: disrupts the human Mdm2-MdmX interaction; O15151+Q00987; SaOS-2 split-luciferase Mdm2/MdmX complementation, luminescence; inhibition, % at 8 µM; 330,000 compounds, 3% hits;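 active = inhibition of at least 50% at 8 µM in the primary screen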
Target sequence (O15151 whole entry, looked up): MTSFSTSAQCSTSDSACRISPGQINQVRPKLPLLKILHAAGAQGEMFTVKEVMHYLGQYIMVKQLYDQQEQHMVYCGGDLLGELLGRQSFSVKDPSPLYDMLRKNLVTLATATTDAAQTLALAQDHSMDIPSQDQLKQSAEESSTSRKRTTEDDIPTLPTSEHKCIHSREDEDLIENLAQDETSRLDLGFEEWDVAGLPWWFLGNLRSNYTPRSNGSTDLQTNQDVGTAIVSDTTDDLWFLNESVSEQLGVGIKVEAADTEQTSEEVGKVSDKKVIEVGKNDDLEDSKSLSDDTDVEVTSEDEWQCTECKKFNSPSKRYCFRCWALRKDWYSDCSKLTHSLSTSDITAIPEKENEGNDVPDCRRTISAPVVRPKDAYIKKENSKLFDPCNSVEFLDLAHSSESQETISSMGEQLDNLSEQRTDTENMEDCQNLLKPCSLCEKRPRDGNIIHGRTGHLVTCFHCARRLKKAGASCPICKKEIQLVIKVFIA
Target sequence (Q00987 whole entry, looked up): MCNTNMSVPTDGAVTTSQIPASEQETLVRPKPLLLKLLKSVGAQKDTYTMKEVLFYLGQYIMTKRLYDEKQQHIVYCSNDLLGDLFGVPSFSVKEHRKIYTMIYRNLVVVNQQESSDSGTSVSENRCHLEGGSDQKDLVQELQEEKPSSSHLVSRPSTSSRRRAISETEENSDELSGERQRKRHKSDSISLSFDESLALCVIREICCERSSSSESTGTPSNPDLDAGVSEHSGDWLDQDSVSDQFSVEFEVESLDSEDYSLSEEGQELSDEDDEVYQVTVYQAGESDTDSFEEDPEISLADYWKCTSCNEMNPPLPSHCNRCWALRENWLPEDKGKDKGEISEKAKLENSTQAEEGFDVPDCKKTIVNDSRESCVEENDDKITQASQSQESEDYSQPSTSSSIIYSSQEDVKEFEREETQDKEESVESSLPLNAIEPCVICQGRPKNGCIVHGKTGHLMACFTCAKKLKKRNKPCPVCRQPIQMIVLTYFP
Beta2AR agonist: activates human beta-2 adrenergic receptor causing internalization | Am2.2-beta2AR cells, FAP receptor internalization, flow cytometry | response, % (test concentration not listed) | AID 504454 | 340,000 compounds, 0.43% hits | P07550;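 active = response above a set limit, near 3 SD of response in nonfluorescent compounds, cut at about 42% in these data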
MDM2 E3 inh: inhibitors of human Mdm2 E3 ubiquitin ligase. Q00987. cell-based MDM2 ubiquitination luciferase reporter, 2 h; 0 = plate control, 100 = twice control, blank-subtracted. signal enhancement, % at 5 µM. 210,000 compounds, 0.11% hits. AID 1230;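 active = signal enhancement of 30% or more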;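 note: luminescence tracks abundance of the self-degrading MDM2-luciferase fusion protein; higher signal means inhibition of MDM2 E3 ligase activity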
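system = mammalian cells stably expressing self-ubiquitinating, self-degrading MDM2 E3–luciferase fusion | quantity = 2000 cells per well seeded | incubation = 4 h cell settling then 2 h compound exposure, 37 °C | signal = SteadyLite luminescence, 15 min reagent step | benchmarks = plate control and blank wells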
CHOP UPR activ: activators of apoptotic arm of unfolded protein response (CHOP). AID 449763. 330,000 compounds, 0.34% hits. CHO-CHOP luciferase reporter, UPR activation, luminescence; percent of tunicamycin response over DMSO baseline. activation, % at 10 µM;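 active = at 10 µM dose, activation of 40% or more, normalized to positive control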;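 note: 100% = tunicamycin at 10 µg/mL and 0% = DMSO alone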
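System: CHO-CHOP luciferase reporter cell line | Buffer or medium: F12 medium containing 10% fetal bovine serum | Doses: One dose, 10 µM in 0.5% DMSO | Times: 6 h compound exposure at 37 °C after overnight seeding | Signal: Luciferase luminescence | Read-out: % activation vs tunicamycin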
Dynein cargo inh: blocks dynein driven cargo transport along microtubules. 3617.4 mouse cells, GR-EGFP nuclear translocation imaging; test concentration mostly 20 µM; stimulated with dexamethasone, 1 µM; stronger effect = lower value. z-score, hits read low. 220,000 compounds, 0.47% hits. AID 1381;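 active = plate z-score of nuclear minus cytoplasmic receptor signal below a set negative limit, without overly bright fluorescence or cell loss, cut at about -3.5 in these data, passing the limit was not always enough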;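 note: z-score of nuclear minus cytoplasmic ring GR-EGFP intensity difference per well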
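Also added: dexamethasone, 1.0 µM final. Medium: tet-free, stripped-serum medium. Detection: fixed, Hoechst-stained cells imaged at 10x for EGFP. Read-out: nuclear-to-cytoplasmic GR-EGFP distribution per well. Times: induction 48 h, compound 1 h, agonist 30 min.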
Mdm2 MdmX conf: human Mdm2/MdmX binding inhibition, confirmed | luminescent assay | 10,000 compounds, 55% hits | shares compounds with Mdm2 MdmX PPI | inhibition, % at 8 µM; in the data active = inhibition above about 40%
FLuc counter: full-length luciferase inhibition in Mdm2/MdmX counter-screen. shares compounds with Mdm2 MdmX PPI. SaOS-2 full-length luciferase counterscreen, luminescence. inhibition, % at 8 µM. 6,200 compounds, 77% hits;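 active = mean inhibition at 8 µM reaching about 37%, which flags the compound as non-specific, limit read from the data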;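 note: p53-null SaOS-2 cells with luciferase driven by a doxycycline-inducible promoter; compound on cells about two nights before reading with doxycycline added after day one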
Numbers without * were called inactive; i = inactive; · = no result shown. The list is not random: actives were taken first. Their share in the collection is about 3.7%.

SMILES	XBP1 UPR activ	Mdm2 MdmX PPI	Beta2AR agonist	MDM2 E3 inh	CHOP UPR activ	Dynein cargo inh	Mdm2 MdmX conf	FLuc counter
C/C(=N/NC(=O)c1nnn(-c2nonc2N)c1COc1ccccc1)c1ccccc1	-4	31	3	·	1	·	·	·
COc1cc(NC(=O)C(c2ccccc2)c2ccccc2)c(C(=O)O)cc1OC	-7	13	6	·	-1	·	·	·
COc1cc(C2SCC(=O)N2Cc2ccccc2)cc(OC)c1OC (centres undefined)	-4	-3	0	·	1	·	·	·
Cc1cccc(-n2c(O)c(C=Nc3ccc(O)cc3)c3ccccc3c2=O)n1	1	2	-10	-15	-1	-1.1	·	·
C/C=C/COC(=O)c1[nH]c2c(c1C)C(=O)CC(c1ccco1)C2 (centres undefined)	11	65*	27	-15	-1	-0.8	56*	73*
COC(=O)C1=C(C)N(CC2CC2)C(=NCc2cccc(C(F)(F)F)c2)N[C@H]1c1ccccc1	2	54*	17	·	-1	·	24	·
COc1ccc2ccccc2c1-c1sc(Nc2ccccc2)n[n+]1-c1ccc(F)cc1	0	76*	27	·	2	·	27	·
COc1ccc(C(=O)NC2CCCc3ccccc32)cc1[N+](=O)[O-] (centres undefined)	0	67*	-1	·	1	·	58*	53*
COCCNC(=O)c1c[nH]c2ccc(S(=O)(=O)N(C)c3ccc(C)c(C)c3)cc2c1=O	-6	1	18	·	0	·	·	·
Cc1ccc(S(=O)(=O)c2nc(S(C)(=O)=O)sc2N2CCCCCC2)cc1	-4	-10	0	·	1	·	·	·
COCC(=O)N1CCC(Oc2ccc(C(=O)N3CCCCCC3)cc2)CC1	-5	31	-7	·	3	·	·	·
O=C(CCS(=O)(=O)c1ccccc1Cl)NC1CCCCCC1	0	-47	-4	·	4	·	·	·
CC(=O)c1ccc(OCCCC(=O)OCC(=O)Nc2ccc3[nH]c(=O)[nH]c3c2)cc1	-1	32	10	·	4	·	·	·
C/C(=N\NC(=O)C1CCCC1)c1ccc(Cl)cc1	6	31	-13	·	3	·	·	·
O=C(Nc1ccc(OC(=O)c2ccccc2)c(-c2nc3ccccc3s2)c1)c1ccccc1	29	68*	-2	-13	15	-0.99	32	·
CCOc1ccc(NC(=O)Nc2cccn(Cc3ccccc3)c2=O)cc1	5	7	-5	-22	1	0.98	·	·
COc1ccc(C(=O)O/N=C(\N)c2ccccc2)c(OC)c1	-2	93*	1	-18	0	-0.71	77*	164*
N#Cc1c(N2CCCCC2)nc(N2CCCCC2)c2c1CCN(Cc1ccccc1)C2	-3	53*	3	-12	0	-0.62	24	·
O=[N+]([O-])c1cccc(COc2ccccc2CN2CCCC2)c1	·	·	9	·	·	·	·	·
CC1=Nc2cc(C(=O)NCCCOC(C)C)ccc2Sc2ccc(C)cc21	7	63*	14	-12	-1	0.041	52*	81*
CCOC(=O)/C=C(\C)Sc1cc(=O)oc2ccccc12	-2	55*	-5	-4	-1	0.45	34	·
C=C1[C@@H](O)[C@@H]2O[C@]3(CC[C@H](/C=C/[C@@H](C)[C@@H]4CC(C)=CC5(O[C@H](C[C@@](C)(O)C(=O)OC)CC[C@H]5O)O4)O3)CC[C@H]2O[C@@H]1[C@@H](O)C[C@H](C)[C@H]1OC2(CCCCO2)CC[C@H]1C (some centres undefined)	7	100*	·	·	2	·	100*	1
Cc1ccc(N2CCN(C(=O)C3CCCN(c4ncnc5c4nc4n5CCCCC4)C3)CC2)c(C)c1 (centres undefined)	4	72*	22	·	6	·	39	56*
COc1ccc(-c2cc(=Nc3c(C)n(C)n(-c4ccccc4)c3=O)c3ccccc3o2)cc1	3	-54	12	-89	1	-0.011	·	·
COCC(C)NC(=O)CCSc1nc(-c2ccc(OC)cc2)cc(C(F)(F)F)n1 (centres undefined)	0	25	3	5	-2	-0.37	·	·
SMILES	XBP1 UPR activ	Mdm2 MdmX PPI	Beta2AR agonist	MDM2 E3 inh	CHOP UPR activ	Dynein cargo inh	Mdm2 MdmX conf	FLuc counter
CCOC(=O)C1CCN(C(=O)Cn2ncc3c([nH]c4ccccc43)c2=O)CC1	-1	18	4	·	3	·	·	·
Nc1nonc1-c1nc2ccccc2n1Cc1ccc(F)cc1Cl	6	62*	-1	-6	4	-1.2	49*	83*
C#CCOCCOCCOCCNc1nc(N2CCN(C(=O)CCCCCCCCCCNC(=O)Cn3cc(CCCCCN)nn3)CC2)nc(N2CCN(C(=O)CCCCCCCCCCNC(=O)[C@H]([C@@H](C)CC)n3cc(CCCCCN)nn3)CC2)n1	14	100*	30	·	-1	·	21	·
Cc1cc(C)n(-c2nnc(C)n2/N=C/c2ccco2)n1	0	20	0	-6	0	-0.25	·	·
OCCN1CCN(c2ncnc3c2c(-c2ccccc2)cn3-c2ccc(Br)cc2)CC1	10	55*	1	2	3	0.82	24	·
COc1cc(OC)c2c(-c3cccc(-c4ccc(OC)c(F)c4)c3)cc(=O)oc2c1	22	68*	16	·	5	·	49*	104*
O=C(c1ccc(Cl)c([N+](=O)[O-])c1)N1CCN(c2ccccn2)CC1	0	5	-5	6	-3	-0.7	·	·
C/C(=N\NC(=O)Cc1csc(N2CCOCC2)n1)c1ccccc1	-4	-4	-2	-2	-1	0.23	·	·
CC(Oc1cc(F)ccc1[N+](=O)[O-])C(=O)N(C)CC(=O)Nc1ccccc1C(F)(F)F (centres undefined)	4	-3	6	-6	1	-0.73	·	·
COc1ccccc1NC(=O)c1sc2ncn(CC(=O)Nc3ccccc3)c(=O)c2c1C	9	55*	-9	·	-1	·	5	·
O=C(Nc1cc(Cl)ccc1-n1cncn1)c1ccc(Br)o1	-1	39	11	·	-1	·	·	·
C[C@H](CO)N1C[C@H](C)[C@H](CN(C)S(=O)(=O)c2cn(C)cn2)Oc2ccc(NC(=O)Nc3ccc(C(F)(F)F)cc3)cc2CC1=O	0	2	2	·	-1	·	·	·
Cc1cccc(C(=O)N[C@H](C(=O)Nc2ncc(C)s2)C(C)C)c1	3	68*	3	-2	-1	1.1	64*	99*
CCN(CC)CCCNC(=O)c1cc2c(-c3ccc(Cl)cc3)nn(C)c2s1	-1	64*	9	-9	3	0.86	21	·
Cc1cc(-c2ccc(C)c(S(=O)(=O)NCC3CCN(Cc4ccccc4F)CC3)c2)on1	-2	24	-20	·	1	·	·	·
